NRP1-CendR mod – alters CendR peptide binding to human NRP-1. O14786. FAM-RPARPAR peptide binding to NRP-1, fluorescence polarization. inhibition, % at 25 µM. actives 0.85% (n = 360,000). AID 602438;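 active = inhibition or corrected inhibition above about 18%, plus a signal ratio from 0.5 to 1.5, limit read from the data, passing the limit was not always enough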
ABCB6 inh MLPCN – human ABCB6 transporter inhibition; actives 0.19% (n = 360,000); K562-ABCB6 porphyrin accumulation, flow cytometry, 1 h; stronger effect = lower value; AID 602162; fluorescence ratio to DMSO, % at 10 µM;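 active = fluorescence ratio to DMSO below 75%, the collection mean minus 3 SD; inconclusive = too few cells collected in the well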;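 also: signal is porphyrin accumulated inside mitochondria; 100% equals median channel fluorescence of DMSO control wells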
ATG4B inh – ATG4B (human) cysteine protease inhibition. inhibition, % at 8.33 µM. actives 0.51% (n = 340,000). ATG4B cleavage of LC3-PLA2, NBD-HPC fluorescence, 1 h; in the data active = inhibition above about 40%
Myeloid diff MLP – myeloid differentiation induction; ER-HoxA9 myeloid progenitors, lysozyme-GFP differentiation, flow cytometry; calls only at 10 µM; actives 1% (n = 360,000);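 active = normalized GFP-positive differentiation at or above the plate's own cutoff, the solvent-only control mean plus 3 SD; inconclusive = no clear call, values can overlap the other calls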;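 also: cells exposed to compound for four days before flow analysis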
Arr AP2 block – inhibitors of human beta-arrestin and AP2 interaction; inhibition, % at 10 µM; actives 0.31% (n = 340,000); FITC-arrestin peptide / GST-AP2 beads, flow cytometry; AP2 beta2 appendage carries R879A mutation;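 active = inhibition above a set limit, near 3 SD of compounds lacking own fluorescence, cut at about 54% in these data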;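 also: plate controls were DMSO wells for no effect and 5 µM unlabelled arrestin peptide for full effect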
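test system = AP2 appendage R879A on GSH beads | buffer or medium = PBS plus Tween 20 (0.05%) and BSA (0.1%) | incubation = 12 min plus 1 h, RT | detection = bead flow cytometry, FITC channel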
Exocytosis inh – lytic granule exocytosis inhibition; inhibition, % at 10 µM; actives 0.66% (n = 360,000); TALL-104 LAMP-1 surface exposure, flow cytometry; cells stimulated with thapsigargin and PMA;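 active = inhibition above about 55%, limit read from the data; inconclusive = no clear call, values can overlap the other calls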
Exocytosis CP01 – blocks lytic granule exocytosis. shares compounds with Exocytosis inh. TALL-104 cells, LAMP-1 externalization, flow cytometry; stimulated with PMA plus thapsigargin. inhibition, % at 10 µM. actives 11% (n = 1,500); in the data active = inhibition above about 60%;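 also: 0% = stimulated vehicle wells and 100% = unstimulated wells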
Active calls of the source: *; i = inactive; ? = inconclusive; . = not tested or not shown. The list is not random: actives were taken first. Their share in the collection is about 3.3%.

SMILES	NRP1-CendR mod	ABCB6 inh MLPCN	ATG4B inh	Myeloid diff MLP	Arr AP2 block	Exocytosis inh	Exocytosis CP01
Cc1[nH]nc(N=CC2=C(O)CC(c3ccco3)CC2=O)c1-c1ccccc1 (centres undefined)	6	93	-8	i	-7	-5	.
NC(Cc1ccc(Cl)cc1)c1csc(Nc2ccc(C(=O)c3ccccc3)cc2)n1 (centres undefined)	1	97	.	i	.	58*	10
O=C(CSc1nnc(CNC(=O)c2ccc(F)cc2)o1)Nc1ccc2c(c1)OCCO2	-3	94	5	i	0	2	.
Cc1ccc(C)c(N(CC(=O)NC2CCCC2)C(=O)CCC(=O)Nc2nccs2)c1	2	105	1	i	0	78*	-12
COc1ccc(-c2oc3ncnc(NCCCN(C)C)c3c2-c2ccc(OC)cc2)cc1	10	96	6	i	9	69*	6
C[C@@H]1COc2cccc(N(C)CCO)c2S(=O)(=O)N1	1	97	.	i	.	-1	.
O=C1CCC(C(=O)Nc2ccccc2N2CCCC2)=NN1	5	98	7	i	21	-1	.
COc1ccc(CNCCCC(=O)Nc2c(Cl)ccc(C)c2Cl)cc1OC	1	103	-6	i	-5	-1	.
CCOC(=O)C1(Cc2cccc(OC)c2)CCN(C/C=C/c2ccccc2)CC1	4	90	-1	i	6	64*	-12
CCCC/C=C/C(NC(=O)c1ccc(-c2ccccc2)cc1)c1ccccc1 (centres undefined)	-3	93	-9	i	10	6	.
COc1ccc(C(C)(C)C)cc1NS(=O)(=O)c1cccc2cccnc12	-5	100	-1	i	2	59*	-12
CC(=O)Oc1cccc(NC(=O)c2cccc(C(=O)Nc3cccc(OC(C)=O)c3)c2)c1	6	105	-8	i	9	64*	-4
NS(=O)(=O)c1ccc(CCNCc2ccccc2OCc2ccc(Cl)cc2)cc1	7	90	-3	i	-5	57*	-11
Cc1nn(-c2ccc(Cl)cc2)c2[nH]c(CCl)cc(=O)c12	1	100	4	i	-6	-5	.
CC12CCC(C(=O)N(NC(=O)c3ccccc3Cl)C1=O)C2(C)C (centres undefined)	17	99	-5	i	-8	?	.
COc1cc(NC(=O)N[C@@H](CCSC)C(=O)O)cc(OC)c1	7	102	2	i	-9	-4	.
Cn1c(SCC(=O)Nc2ccccc2F)nc2c(c1=O)SCC2	12	90	0	i	6	4	.
CCOC(=O)C1(Cc2ccccc2)CCN(Cc2ccc(C)s2)CC1	-16	94	3	i	3	64*	-4
CCCc1c(C(=O)NNc2cccc(Cl)c2)cnn1-c1ccccc1	3	94	-1	i	0	-8	.
CC12Cc3ccc4ccccc4c3C=C1C[N+](C)(C)C2 (centres undefined)	-11	98	3	i	-9	6	.
CN1C(=O)N(c2cccc3ccccc23)C(n2cncn2)C1(C)C (centres undefined)	-9	99	-1	i	11	-1	.
CC(C)(C)n1nnnc1C(c1cccs1)N(Cc1ccccc1)Cc1ccco1 (centres undefined)	-9	92	-2	i	2	78*	-12
C=CCN(C(=O)CSc1nc2ccsc2c(=O)n1Cc1ccccn1)c1ccccc1	-4	100	-6	i	-6	1	.
Cc1c(C(=O)N2CCCC2)c(S(=O)(=O)Nc2cccc(Br)c2)c(C)n1C	9	102	3	i	-3	0	.
CCCCN(C)Cc1c(C)[nH]c2ccccc2c1=O	-15	87	4	i	-13	71*	-3
SMILES	NRP1-CendR mod	ABCB6 inh MLPCN	ATG4B inh	Myeloid diff MLP	Arr AP2 block	Exocytosis inh	Exocytosis CP01
OC(CNCC(c1ccc(Cl)cc1Cl)c1c[nH]c2ccccc12)c1ccccc1 (centres undefined)	-3	102	33	?	-1	100*	88*
O=C(NCc1ccncc1)C1CCCN(S(=O)(=O)c2cc(Cl)ccc2Cl)C1 (centres undefined)	-4	89	-2	i	-6	5	.
COc1cc(C(=O)Nc2ccc(S(=O)(=O)N3CCOCC3)cc2)c([N+](=O)[O-])cc1OC	5	100	-6	i	-2	74*	-4
COc1ccc(Nc2nc(N3CCN(S(=O)(=O)N(C)C)CC3)nc3ccccc23)cc1	1	96	-9	i	-12	81*	-4
Cc1ccc(S(=O)(=O)NCc2ccccc2)cc1C(=O)N1CCN(S(=O)(=O)c2ccccc2)CC1	-7	96	-9	i	-11	0	.
COc1ccc(CN2CCc3c([nH]c4ccccc34)C2)c(OC)c1C	1	96	10	i	6	56*	-12
CCOC(=O)c1cnc2ccc(OCC)cc2c1N(C)Cc1ccccc1	-13	83	2	i	-9	102*	79*
CCNC(=O)NC(=O)COC(=O)C1CSC2(C)CCC(=O)N12 (centres undefined)	-7	105	1	i	2	0	.
O=C(NCn1cnccc1=O)c1ccccc1	-2	105	-3	i	-1	0	.
NC(=O)c1ccc(NC(=O)c2ccc3c(c2)CCN3S(=O)(=O)c2ccccc2)cc1	-1	99	-16	i	1	72*	-1
O=C(CSc1ccccc1C(=O)O)c1ccc(Cl)cc1	3	97	-3	i	29	-9	.
CC(=O)N/N=C/c1cc(C)n(-c2ccc(Br)cc2)c1C	2	105	6	i	-5	-3	.
CCCCN(CCO)c1ncnc2sc(-c3ccccc3)cc12	2	99	-16	i	3	92*	-10
COc1ccccc1Cc1c(-c2ccco2)nc2ccc(Cl)cn12	-19	98	.	i	.	82*	4
Cc1cc(Br)ccc1SCC(=O)OCC(=O)NC(C)c1ccccc1 (centres undefined)	-3	99	-4	i	29	1	.
COc1ccc(C(CCNC(C)c2ccccc2)C(C)C)cc1 (centres undefined)	-1	97	8	i	6	3	.
Cc1ccc(C(C)C)c(OCCNCCc2ccccc2)c1	9	97	16	i	-4	64*	-9
CC1CC2C3CCC4=CC(=O)C=CC4(C)C3(F)C(O)CC2(C)C1(O)C(=O)CO (centres undefined)	2	105	-6	i	37	3	.
Cc1oc(-c2ccccc2)cc1C(=O)NC1CCN(Cc2ccccc2)CC1	-1	96	-1	i	-5	67*	-7
Cc1oc(=O)c(NC(=O)c2cccc(Cl)c2)cc1C(=O)c1ccccc1	4	103	9	i	-1	97*	-3

High-throughput results (PubChem)
